For orientation: IC50 means the concentration that gives 50% inhibition. Lower therefore signals greater potency in that assay.

Data set [1] concerns DU-145 cell line (human prostate carcinoma). The data set is described as follows: MTT cytotoxicity assay, DU-145. The class given is cell-based. In short, it runs like this: (§1)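 Cells (1 × 10^4 per well in 0.2 mL medium) were exposed to test compounds, pre-dissolved in DMSO, at 0.01–1 mM for 24 h. Compounds were then washed out with three PBS washes, and MTT was read at once. Five replicates per concentration, each repeated at least three times; IC50 given as mean + SD. MCF7, A549 and HaCaT were grown in DMEM with 10% FBS and 1% streptomycin/penicillin. DU-145 and HEK293T were grown in MEM with 10% FBS. All cultures were kept at 37 °C, 5% CO2.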
A general note: Tetrazolium assays rely on reduction of a dye to a coloured formazan, in cell work by metabolically active cells.

Data set [2] relates to MCF7 cell line (human breast adenocarcinoma). The data set is described as follows: MTT cytotoxicity assay, MCF7. The class given is cell-based. In short, it runs like this:
as §1

Data set [3] relates to HaCat (human keratinocyte). The data set is described as follows: MTT cytotoxicity assay, HaCat. Format: cell-based. Particulars: 24 h. The essentials: as §1
In data set [4] the test system is HEK293T and HaCat normal cell lines. As to the kind of experiment: Cytotoxicity toward normal cell lines, stated in words. Format: cell-based, human. In short, it runs like this: as §1
Data set [5] deals with HEK293T cell line (human embryonic kidney). As to the kind of experiment: MTT cytotoxicity assay, HEK293T. The class given is cell-based. The settings on record: 24 h. In short, it runs like this:
as §1

Data set [6] has as its system DU-145 cells. The data set is described as follows: Mitochondrial membrane potential, JC-10 assay. The settings on record: DU-145, compounds at IC50, 24 h, JC-10 emission ratio 570 nm/530 nm. Format: cell-based, human. In short, it runs like this: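 DU-145 cells were seeded at 1 × 10^4 per 0.2 mL. After 24 h the medium was replaced with test compound solutions, gentamicin (0.5 mg mL−1, positive control) or ciprofloxacin (10 μg mL−1, negative control), then incubated 24 h at 37 °C, 5% CO2. Cells were PBS-washed twice and loaded with JC-10 for 1 h. Emission read at λex 540/λem 570 nm and λex 485/λem 530 nm; red/green ratio reported as mean + SD.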

The test system of data set [7] is A549 cell line (human lung adenocarcinoma). The data set is described as follows: MTT cytotoxicity assay, A549. Format: cell-based. In short, it runs like this: as §1
For data set [8], the system named is DU-145 cells. As to the kind of experiment: ROS generation, H2DCF-DA assay. Format: cell-based, human. The settings on record: DU-145, 24, 48 and 72 h, c = 1 μM. In short, it runs like this:
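DU-145 prostate carcinoma cells grown in MEM with 10% FBS at 37 °C, 5% CO2, seeded in 96-well plates. Cells were exposed continuously to test compound (copper complexes or free ligands), then loaded with the H2DCF-DA probe. ROS was read by fluorescence, with work done in darkness. Signal was related to an untreated negative control and an extra-H2O2 positive control.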

Data set [9] is described as follows: Stability in DMSO solution by FT-IR. The class given is physicochemical. Particulars: 2% solution in DMSO, 0-96 h, qualitative. In short, it runs like this:
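ATR FT-IR of 2% solutions of the complexes in DMSO, one drop on the diamond plate, recorded at 1, 24, 48, 72 and 96 h. Settings: 2 cm−1 resolution, 128 scans, 4000–400 and 600–100 cm−1, room temperature. Solution spectra were compared with the solid-state spectra; qualitative only.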

Another data set in a line: Stability in DMSO/H2O. The class given is physicochemical. The essentials: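 UV-Vis spectra of the complexes in DMSO/H2O (9:1, v/v) at room temperature, recorded right after dissolving and at 48 and 96 h. Full range recorded at 10−6 M; d–d bands recorded at 10−4 M.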
The mark [10] stands for this setting: DU145, cancer cell line, 24 h, MTT.
The mark [11] stands for this setting: MCF7, cancer cell line, 24 h, MTT.
[12] abbreviates: HaCat, non-cancerous cell line, MTT.
The mark [13] stands for this setting: HEK293T, non-cancerous cell line, MTT.
The mark [14] stands for this setting: A549, cancer cell line, 24 h, MTT.

Entries after “also recorded” stand apart in the source; their conditions may differ.

Take trans-[CuCl2(etpy)2] [Complex 1]: the IC50 in data set [1] (setting [10]), in [2] (setting [11]), in data set [3] (setting [12]), in data set [5] (setting [13]) and in data set [7] (setting [14]) was over 1 mM throughout. Also, the “Activity toward DU-145 cancer cells” value in data set [1] was “inactive”. The “Toxicity towards normal (healthy) cells” value in data set [4] is “did not exhibit toxicity; also recorded: nontoxic”. Further, in the data set with DU-145 cells [6], the “Reduction of mitochondrial membrane potential” value (shortened to “Reduction”) was “least effect”. The “ROS generation compared to negative control (order)” value with DU-145 cells [8] is reported as “complex 1 > complex 3 > 2-pyridineethanol > 2-ethylpyridyne”.

For the molecule `N.N.[Cl][Pt][Cl]` [Cisplatin, cisplatin, reference compound], the half-maximal inhibitory concentration (IC50) came to 0.0983 ± 0.0013 mM in data set [1] (setting [10]); 0.0509 ± 0.0026 mM in data set [2] (setting [11]); 0.0133 ± 0.0011 mM in [3] (setting [12]); 0.021 ± 0.0018 mM in [5] (setting [13]); 0.057 ± 0.0013 mM in [7] (setting [14]).

On to `CCc1ccccn1` [2-Ethylpyridine, 2-ethylpyridine], for which the half-inhibitory concentration (IC50) in data set [1] (Homo sapiens, DU-145, 24 h) was over 1 mM; in data set [2] (Homo sapiens, MCF7, 24 h), over 1 mM; in data set [3] (Homo sapiens, HaCaT), over 1 mM; in [5] (Homo sapiens, HEK-293T), over 1 mM; in [7] (Homo sapiens, A549, 24 h) it was over 1 mM. Besides, the “Reduction” value with DU-145 cells [6] is on record as “most significantly reduced”. In the data set on DU-145 cells [8], the “ROS generation compared to negative control (order)” value is “complex 1 > complex 3 > 2-pyridineethanol > 2-ethylpyridyne”.

`OCc1ccccn1` [2-Pyridinemethanol, 2-pyridinemethanol]: the half-inhibitory concentration (IC50) was over 1 mM in data set [1] (Homo sapiens, DU-145, 24 h); over 1 mM in data set [2] (Homo sapiens, MCF7, 24 h); over 1 mM in data set [3] (Homo sapiens, HaCaT); over 1 mM in data set [5] (Homo sapiens, HEK-293T); over 1 mM in data set [7] (Homo sapiens, A549, 24 h).

For the molecule `OCCc1ccccn1` [2-Pyridineethanol, 2-pyridineethanol], the IC50 in data set [1] (Homo sapiens, DU-145, 24 h) was over 1 mM; in [2] (Homo sapiens, MCF7, 24 h) it was over 1 mM; in data set [3] (Homo sapiens, HaCaT), over 1 mM; in data set [5] (Homo sapiens, HEK-293T) it was over 1 mM; in data set [7] (Homo sapiens, A549, 24 h), over 1 mM. Further, the “Reduction” value in the data set on DU-145 cells [6] is listed as “most significantly reduced”. In addition, the “ROS generation compared to negative control (order)” value in the data set with DU-145 cells [8] is recorded as “complex 1 > complex 3 > 2-pyridineethanol > 2-ethylpyridyne”.

On to [Cu4OCl6(etpy)4] [Complex 2], for which the IC50 in data set [1] (setting [10]), in data set [2] (setting [11]), in [3] (setting [12]), in data set [5] (setting [13]) and in [7] (setting [14]) was over 1 mM in each case. In addition, the “Activity toward DU-145 cancer cells” value in [1] is “inactive”. Moreover, the “Stability in DMSO solution” value in [9] was “turns into complex 1”. In “Stability in DMSO/H2O” (DMSO/H2O 9:1 v/v, room temperature, 0 min, 48 h and 96 h, UV-Vis), the “Stability in DMSO/H2O solution” value is on record as “turns into complex 1”. In “Stability in DMSO/H2O” (biological medium, confirmed by UV-Vis and FT-IR), the “Structure after dissolving in biological medium” value is listed as “adopts the same structure as compound 1”.
